Paper PMC5656813 (Arthritis & Rheumatology (Hoboken, N.j.), 2017)

How the values were obtained:
[1] = test system: RA patients; test: Study 1, treatment‐emergent adverse events; assay type: in vivo, human; details: for treatment-related TEAE: Abdominal discomfort / treatment-related TEAE: Abdominal pain, upper / treatment-related TEAE: Aspartate aminotransferase increased / treatment-related TEAE: Blood amylase increased / treatment-related TEAE: Blood and lymphatic system disorders / treatment-related TEAE: Blood triglycerides increased / treatment-related TEAE: Cystitis, noninfectious / treatment-related TEAE: Duodenogastric reflux / treatment-related TEAE: Ear and labyrinth disorders / treatment-related TEAE: Gastrointestinal disorders / treatment-related TEAE: Gastrointestinal pain / treatment-related TEAE: General disorders and administration site reactions / treatment-related TEAE: Gingival bleeding / treatment-related TEAE: Infections and infestations / treatment-related TEAE: Laboratory findings / treatment-related TEAE: Lipase increased / treatment-related TEAE: Musculoskeletal and connective tissue disorders / treatment-related TEAE: Nervous system disorders / treatment-related TEAE: Renal and urinary disorders: study 1
In short: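 Both double-blind, placebo-controlled trials in RA patients on stable MTX. Oral capsules daily for 4 weeks, with 7–10-day follow-up: 200 mg once daily or 100 mg twice daily (study 1); 30, 75, 150 or 300 mg once daily (study 2). At every visit: AEs, vital signs, hematology, serum biochemistry, coagulation and urinalysis. EKG at baseline and follow-up, plus week 4 in study 1. Safety population, descriptive treatment-emergent AE summaries.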

[2] = test system: RA patients with an inadequate response to MTX; test: Study 2; assay type: in vivo, human; details: study 2
In short: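 Randomized, double-blind, placebo-controlled dose-ranging trial: 91 RA patients, 19 sites in 4 countries, 1:1:1:1:1 allocation. Patients had MTX for ≥12 weeks and a stable 7.5–25 mg/week dose for ≥4 weeks, continued throughout. Oral capsules once daily at 30, 75, 150 or 300 mg for 4 weeks. Read-outs: ACR responses, DAS28-CRP and HAQ DI change from baseline at week 4. Intent-to-treat population.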

O=C(Nc1nc2cccc(-c3ccc(CN4CCS(=O)(=O)CC4)cc3)n2n1)C1CC1 [Filgotinib]
treatment-related TEAE: Abdominal discomfort ([1]; 100 mg twice daily): 1 (8.3) number (%) of patients
treatment-related TEAE: Abdominal pain, upper ([1]; 100 mg twice daily): 0 number (%) of patients
treatment-related TEAE: Aspartate aminotransferase increased ([1]; 100 mg twice daily): 0 number (%) of patients
treatment-related TEAE: Blood amylase increased ([1]; 100 mg twice daily): 0 number (%) of patients
treatment-related TEAE: Blood and lymphatic system disorders ([1]; 100 mg twice daily): 0 number (%) of patients
treatment-related TEAE: Blood triglycerides increased ([1]; 100 mg twice daily): 0 number (%) of patients
treatment-related TEAE: Cystitis, noninfectious ([1]; 100 mg twice daily): 0 number (%) of patients
treatment-related TEAE: Duodenogastric reflux ([1]; 100 mg twice daily): 0 number (%) of patients
treatment-related TEAE: Ear and labyrinth disorders ([1]; 100 mg twice daily): 0 number (%) of patients
treatment-related TEAE: Gastrointestinal disorders ([1]; 100 mg twice daily): 2 (16.7) number (%) of patients
treatment-related TEAE: Gastrointestinal pain ([1]; 100 mg twice daily): 0 number (%) of patients
treatment-related TEAE: General disorders and administration site reactions ([1]; 100 mg twice daily): 0 number (%) of patients
treatment-related TEAE: Gingival bleeding ([1]; 100 mg twice daily): 0 number (%) of patients
treatment-related TEAE: Infections and infestations ([1]; 100 mg twice daily): 0 number (%) of patients
treatment-related TEAE: Laboratory findings ([1]; 100 mg twice daily): 1 (8.3) number (%) of patients
treatment-related TEAE: Lipase increased ([1]; 100 mg twice daily): 1 (8.3) number (%) of patients
treatment-related TEAE: Musculoskeletal and connective tissue disorders ([1]; 100 mg twice daily): 0 number (%) of patients
treatment-related TEAE: Nervous system disorders ([1]; 100 mg twice daily): 1 (8.3) number (%) of patients
treatment-related TEAE: Renal and urinary disorders ([1]; 100 mg twice daily): 0 number (%) of patients
treatment-related TEAE: Abdominal discomfort ([1]; 200 mg once daily): 0 number (%) of patients
treatment-related TEAE: Abdominal pain, upper ([1]; 200 mg once daily): 1 (8.3) number (%) of patients
treatment-related TEAE: Aspartate aminotransferase increased ([1]; 200 mg once daily): 0 number (%) of patients
treatment-related TEAE: Blood amylase increased ([1]; 200 mg once daily): 0 number (%) of patients
treatment-related TEAE: Blood and lymphatic system disorders ([1]; 200 mg once daily): 0 number (%) of patients
treatment-related TEAE: Blood triglycerides increased ([1]; 200 mg once daily): 0 number (%) of patients
treatment-related TEAE: Cystitis, noninfectious ([1]; 200 mg once daily): 0 number (%) of patients
treatment-related TEAE: Duodenogastric reflux ([1]; 200 mg once daily): 0 number (%) of patients
treatment-related TEAE: Ear and labyrinth disorders ([1]; 200 mg once daily): 0 number (%) of patients
treatment-related TEAE: Gastrointestinal disorders ([1]; 200 mg once daily): 2 (16.7) number (%) of patients
treatment-related TEAE: Gastrointestinal pain ([1]; 200 mg once daily): 0 number (%) of patients
treatment-related TEAE: General disorders and administration site reactions ([1]; 200 mg once daily): 0 number (%) of patients
treatment-related TEAE: Gingival bleeding ([1]; 200 mg once daily): 0 number (%) of patients
treatment-related TEAE: Infections and infestations ([1]; 200 mg once daily): 0 number (%) of patients
treatment-related TEAE: Laboratory findings ([1]; 200 mg once daily): 0 number (%) of patients
treatment-related TEAE: Lipase increased ([1]; 200 mg once daily): 0 number (%) of patients
treatment-related TEAE: Musculoskeletal and connective tissue disorders ([1]; 200 mg once daily): 0 number (%) of patients
treatment-related TEAE: Nervous system disorders ([1]; 200 mg once daily): 1 (8.3) number (%) of patients
treatment-related TEAE: Renal and urinary disorders ([1]; 200 mg once daily): 0 number (%) of patients
overall tolerability ([1]; studies 1 and 2): generally well tolerated
ACR20 responders at week 4 ([2]; 30 mg once daily): 6 (35.3) no. (%)
ACR50 responders at week 4 ([2]; 30 mg once daily): 2 (11.8) no. (%)
DAS28‐CRP, mean change from baseline at week 4 ([2]; 30 mg once daily): −1.08
EULAR cumulative score, good/moderate, at week 4 ([2]; 30 mg once daily): 58.8%
HAQ DI score, mean change from baseline at week 4 ([2]; 30 mg once daily): −0.15
Patient's assessment of pain, mean change from baseline at week 4 ([2]; 30 mg once daily): −7.41 0–10‐cm VAS
Patient's global assessment of disease activity, mean change from baseline at week 4 ([2]; 30 mg once daily): −11.88 0–10‐cm VAS
Physician's global assessment of disease activity, mean change from baseline at week 4 ([2]; 30 mg once daily): −9.76 0–10‐cm VAS
Remission rate (DAS28‐CRP <2.6) at week 4 ([2]; 30 mg once daily): 2 (11.8) no. (%)
SJC66, mean change from baseline at week 4 ([2]; 30 mg once daily): −6.24
Serum CRP, mean change from baseline at week 4 ([2]; 30 mg once daily): -13.28 mg/L
TJC68, mean change from baseline at week 4 ([2]; 30 mg once daily): −10.18
ACR20 responders at week 4 ([2]; 75 mg once daily): 12 (54.5) no. (%)
ACR50 responders at week 4 ([2]; 75 mg once daily): 6 (27.3) no. (%)
DAS28‐CRP, mean change from baseline at week 4 ([2]; 75 mg once daily): −1.72
EULAR cumulative score, good/moderate, at week 4 ([2]; 75 mg once daily): 68.2%
HAQ DI score, mean change from baseline at week 4 ([2]; 75 mg once daily): −0.47
Patient's assessment of pain, mean change from baseline at week 4 ([2]; 75 mg once daily): −21.27 0–10‐cm VAS
Patient's global assessment of disease activity, mean change from baseline at week 4 ([2]; 75 mg once daily): −21.00 0–10‐cm VAS
Physician's global assessment of disease activity, mean change from baseline at week 4 ([2]; 75 mg once daily): −27.09 0–10‐cm VAS
Remission rate (DAS28‐CRP <2.6) at week 4 ([2]; 75 mg once daily): 3 (13.6) no. (%)
SJC66, mean change from baseline at week 4 ([2]; 75 mg once daily): −8.42
Serum CRP, mean change from baseline at week 4 ([2]; 75 mg once daily): -15.09 mg/L
TJC68, mean change from baseline at week 4 ([2]; 75 mg once daily): −13.72
ACR20 responders at week 4 ([2]; 150 mg once daily): 6 (40.0) no. (%)
ACR50 responders at week 4 ([2]; 150 mg once daily): 0 no. (%)
DAS28‐CRP, mean change from baseline at week 4 ([2]; 150 mg once daily): −1.80
EULAR cumulative score, good/moderate, at week 4 ([2]; 150 mg once daily): 66.7%
